Bioassay records as filed in PubChem.
CRFR2-BP ag = agonists of human CRF-binding protein/CRF-R2 receptor complex. HEK293 CRF-R2/CRF-BP, calcium dye fluorescence (FLIPR); percent of saturating CRF peptide response. activation, % at 13.2 µM. actives 0.46% (n = 350,000). AID 588473;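 active = activation of at least 50%, plus an integration ratio under a set limit after plate pattern correction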;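 note: plate controls were neutral control wells without compound for no effect and CRF at EC100 for full effect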
CRFR2-BP antag = antagonists of CRF-binding protein/CRF-R2 receptor complex | AID 588475 | HEK293 CRF-R2/CRF-BP, CRF-induced calcium fluorescence | inhibition, % at 11.8 µM | actives 0.59% (n = 350,000);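 active = inhibition of the ligand-induced calcium signal above about 50% at the single tested concentration, limit read from the data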
DDE Tn6 FP inh = disrupts Tn6 cyclic peptide binding to fibrin D-Dimer-E complex. P02675. inhibition, % at 8.3 µM. Fibrin DD(E) TRITC-Tn6 fluorescence polarization displacement. actives 0.21% (n = 370,000);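 active = inhibition above a per-campaign cutoff: mean of compounds within control limits plus 3 SD, cut at about 15% in these data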;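 note: 0% = median of all compound wells on the plate and 100% = blocking peptide control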
Target sequence (P02675 whole entry, looked up): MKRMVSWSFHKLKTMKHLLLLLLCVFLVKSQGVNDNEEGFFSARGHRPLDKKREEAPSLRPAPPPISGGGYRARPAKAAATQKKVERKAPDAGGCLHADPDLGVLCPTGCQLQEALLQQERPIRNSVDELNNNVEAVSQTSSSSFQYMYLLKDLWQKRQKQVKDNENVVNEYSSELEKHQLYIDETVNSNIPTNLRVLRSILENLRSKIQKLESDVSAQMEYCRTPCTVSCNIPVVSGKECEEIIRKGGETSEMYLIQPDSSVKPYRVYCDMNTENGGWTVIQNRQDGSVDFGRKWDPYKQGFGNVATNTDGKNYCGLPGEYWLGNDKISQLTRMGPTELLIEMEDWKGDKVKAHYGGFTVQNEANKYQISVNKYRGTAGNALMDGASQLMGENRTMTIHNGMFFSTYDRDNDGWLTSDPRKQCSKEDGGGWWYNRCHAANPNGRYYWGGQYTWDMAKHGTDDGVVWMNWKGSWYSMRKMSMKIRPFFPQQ
Tn7 DDE FP = inhibitors of Tn7 peptide binding to human fibrin DD(E); actives 0.13% (n = 370,000); AID 720508; P02675; inhibition, % at 8.3 µM; FP displacement of FITC-Tn7 peptide from fibrin DD(E); 0% = median of compound wells per plate;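 active = inhibition above the mean of compounds falling within the control limits plus 3 SD of them, cut at about 14% in these data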;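 note: 0% = plate median of compound wells and 100% = 10 µM Aha-Tn7 peptide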
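Assay system: Human fibrin DD(E) protein | Medium: Tris buffer with calcium and detergent, pH 7.8 | Reagent: 0.1 µM fluorescent Tn7 | Compound dosing: Single point at 8.3 µM | Times: 10 min preincubation, 3 h with tracer, room temperature | Detection: Fluorescence polarization of the labelled Tn7 tracer | Controls: Aha-Tn7 high control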
Numbers without * were called inactive; nt = not tested or not shown; + = active, no number. A selection: hits, their analogues and other compounds. The true share with any hit is near 1.2%.

SMILES	CRFR2-BP ag	CRFR2-BP antag	DDE Tn6 FP inh	Tn7 DDE FP
CN(c1ccccc1)S(=O)(=O)c1cccc(C(=O)NCCCN2CCCC2=O)c1	-1	7	0	-6
C=CCNc1nc(Cl)nc(Nc2ccccc2)n1	-2	3	-1	-7
CC(C)CNS(=O)(=O)CC1NCc2cc3c(cc21)OCO3 (stereo not drawn)	nt	nt	2	-6
C[C@@H](CO)N(Cc1cn(Cc2ccccc2)nn1)S(=O)(=O)c1ccccc1Br	nt	nt	-1	-4
COc1ccccc1C(=O)NC(CCSC)C(=O)NC1CCCCCC1 (stereo not drawn)	-1	101*	3	3
CCN1CCN(c2ccc(S(=O)(=O)N3CCOCC3)cc2NC(=O)c2cc(Cl)nc3ccccc23)CC1	-1	82*	-1	-6
O=C(NCCN1CCc2ccccc2C1)Nc1ccc([N+](=O)[O-])cc1	-1	27	-3	15*
COCCn1c(-c2ccsc2)nc2c1c(=O)[nH]c(=O)n2CC(C)C	48	51*	-4	-1
Oc1ccccc1C=NN=Cc1c(O)ccc2ccccc12	144*	-116	-2	-3
CCC1=NN2C(=N)/C(=C\c3cccn3-c3c(C)cccc3C)C(=O)N=C2S1	-2	-26	0	-2
CCN(CC)c1ccc2cc(-c3nc4ccccc4[nH]3)c(=O)oc2c1	227*	-190	nt	nt
COc1ccc(NCc2nn(CC(=O)c3ccc(Br)cc3)c3[n+]2CCCCC3)cc1	0	-1	-1	-8
COc1cc2nc(/C=C/c3ccc(N(C)C)cc3)sc2cc1SC	332*	-486	-2	0
COc1ccc(/C=C2\CCC(C3CCCC3)C2=O)c(OC)c1 (stereo not drawn)	0	-1	-6	0
N=C1/C(=C\c2coc3ccc(O)cc3c2=O)C(=O)N=C2SC=CN12	152*	-88	-8	-7
CCOC(=O)C(CCCCOc1ccc([N+](=O)[O-])cc1)C(=O)OCC	-4	62*	nt	nt
COC(=O)C1CN(C2CCCC2)CCS(=O)(=O)N1Cc1ccc(Cl)cc1 (stereo not drawn)	nt	nt	-3	0
Cc1ccc2nc(NCCC(=O)O)nc(-c3ccccc3)c2c1	146*	38	-6	5
O=C(Nc1nnc(-c2ccccc2)o1)c1ccc(Cl)cc1	54*	73*	-6	-4
Cn1cccc1Cc1nnc(SCC(=O)N2CCN(c3ccccc3)CC2)n1-c1ccc(F)cc1	-2	52*	13	0
CCc1noc(C)c1C(=O)N1CCCSC1=Nc1ccccc1	-3	5	9	6
O=C(Cn1nc(CNc2ccc(Cl)cc2)[n+]2c1CCCCC2)c1ccc(Br)cc1	-3	55*	-4	4
Cc1ccc(C(=O)NC(Cc2cccc(F)c2)C(=O)O)cc1 (stereo not drawn)	-1	-6	5	-7
NC(=O)c1ccc(NC(=O)COC(=O)CC2CC3CCC2C3)cc1 (stereo not drawn)	4	-9	-2	-6
CC/C(=N\OC(=O)c1ccc(OC(C)C)cc1)c1ccc(C)cc1	4	7	-4	-1
SMILES	CRFR2-BP ag	CRFR2-BP antag	DDE Tn6 FP inh	Tn7 DDE FP
CC(C)(C)n1nnnc1C(c1cccc(C#N)c1)N1CCCCCC1 (stereo not drawn)	-3	14	-4	-4
COc1cc(C=O)ccc1OCCOCCOc1ccc(Cl)cc1Cl	-2	69*	-3	-4
CC(/C=C1\SC(=S)N(NS(=O)(=O)c2ccccc2)C1=O)=C\c1ccccc1	-2	93*	-4	-6
COc1ccc(-c2nnc(C3CCN(S(=O)(=O)c4ccccc4)CC3)o2)cc1	-2	17	nt	nt
COc1cc(C=C2C(=O)c3ccccc3C2=O)cc(OC)c1OC	1	88*	1	-3
CCCCCN1CCCCC(NC(=O)c2ccc3ccccc3c2)C1=O (stereo not drawn)	nt	nt	-9	-1
CSCCC(NC(=O)c1cccc(C)c1)C(=O)NNC(=O)c1cccs1 (stereo not drawn)	0	66*	4	-3
COc1ccccc1N(CC(=O)N1CCCC1)S(=O)(=O)c1ccc(C)cc1	0	22	2	4
CC(Oc1ccc(Br)cc1)C(=O)Nc1ccc(S(=O)(=O)NC2=NCCCCC2)cc1 (stereo not drawn)	81*	-79	-6	4
CC[C@H]1C=C[C@@H](C(=O)NS(=O)(=O)c2ccc(C)cc2)N(C(C)=O)C1	nt	nt	5	-4
COc1cc(OC)cc(C(=O)NC2CC3CCC(C2)N3Cc2ccco2)c1 (stereo not drawn)	-1	58*	-2	-5
Cc1nc(-c2cccc(NC(=O)COc3ccc(Cl)cc3)c2)cs1	1	-4	-11	0
COCCCn1c(N)c(-c2nc3ccccc3n2C)c2nc3ccccc3nc21	92*	-180	-3	-4
Cc1cc(C)c2nc3sc(=Cc4ccc(-c5ccccc5C(=O)O)o4)c(=O)n3c2c1	nt	nt	1	-3
COc1ccc([N+](=O)[O-])cc1N(CC(=O)NCCCOC(C)C)S(C)(=O)=O	-2	60*	14	-6
CSc1ccc(C(O)c2ncc(-c3ccccc3F)[nH]2)cc1 (stereo not drawn)	nt	nt	2	-2
CSCCC(NC(=O)c1ccco1)C(=O)N1CC=C(c2ccccc2)CC1 (stereo not drawn)	53*	-81	1	2
CCOC(=O)C1=NN(C(=O)c2ccccc2)C(O)(c2ccc(C)cc2)C1 (stereo not drawn)	105*	-4	1	-8
COC1=C/C(=C/c2c(N)n3cc(C)sc3nc2=O)C=CC1=O	61*	-70	6	-1
CC(C(=O)Nc1sccc1C(N)=O)N1C(=O)C2CC=CCC2C1=O (stereo not drawn)	-3	63*	2	-1
COC(=O)[C@H]1C[C@@]2(N3CCCCC3)c3ccccc3N(S(=O)(=O)c3ccccc3)[C@H]2N1	nt	nt	1	-4
O=C(O)c1ccc(-c2ccc(/C=c3/sc4nc5ccccc5n4c3=O)o2)cc1Cl	118*	-86	0	3
CCCN1C(=O)/C(=C/c2ccncc2)SC1=S	-1	0	3	1
Cn1cccc1Cc1nnc(SCC(=O)NCc2ccccc2)n1-c1ccc(F)cc1	-2	4	-4	-4
COc1ccc(C=C2C(=O)c3ccccc3C2=O)cc1O	-1	66*	-3	0
Cc1ccc(CNS(=O)(=O)c2ccc(-n3cccn3)cc2)cc1	1	14	6	0
